HTRA1 inh = inhibitors of human serine peptidase HTRA1. Q92743. recombinant HTRA1, FP-rhodamine activity-based probe, fluorescence polarization. inhibition, % at 5.96 µM. 340,000 tested, 0.5% active; in the data active = inhibition above about 36%;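 note: 0% = enzyme with DMSO and 100% = wells lacking enzyme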
Target sequence (Q92743 whole entry, looked up): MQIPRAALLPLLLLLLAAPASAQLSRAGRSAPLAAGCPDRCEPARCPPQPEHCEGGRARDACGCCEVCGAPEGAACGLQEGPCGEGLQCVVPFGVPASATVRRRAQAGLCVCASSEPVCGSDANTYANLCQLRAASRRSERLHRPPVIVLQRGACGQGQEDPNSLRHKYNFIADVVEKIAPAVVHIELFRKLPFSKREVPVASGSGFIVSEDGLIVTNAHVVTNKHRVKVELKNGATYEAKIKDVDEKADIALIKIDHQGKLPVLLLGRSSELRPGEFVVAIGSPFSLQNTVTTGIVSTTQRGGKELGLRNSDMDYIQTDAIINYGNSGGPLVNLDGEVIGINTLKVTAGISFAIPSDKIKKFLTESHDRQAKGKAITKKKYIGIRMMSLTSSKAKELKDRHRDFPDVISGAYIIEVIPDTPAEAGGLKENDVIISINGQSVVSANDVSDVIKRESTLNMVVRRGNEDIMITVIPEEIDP
mABHD4 FP = inhibits mouse alpha/beta hydrolase domain 4; Q8VD66; purified mABHD4, FP-Rh probe fluorescence polarization; inhibition, % at 8.92 µM; 370,000 tested, 0.54% active; AID 720543;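 active = inhibition exceeding the mean over every tested compound plus 3 SD, cut at about 30% in these data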;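 note: 0% = plate median of compound wells and 100% = S159A mutant with DMSO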
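System: mouse ABHD4 enzyme, wild type / Medium: HEPES pH 7.0, NaCl, Pluronic buffer / Reagent: FP-Rh activity-based fluorescent probe / Control set: S159A mutant high control, sample median low control / Detection: fluorescence polarization with parallel and perpendicular emission, 525/598 nm / Schedule: 45 min + 60 min at 25 °C / Compound dosing: 8.92 µM, single dose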
SIAE inh = inhibitors of human sialic acid acetylesterase SIAE; Q9HAT2; SIAE FP-Rh probe binding, fluorescence polarization; inhibition, % at 9.66 µM; 370,000 tested, 0.69% active;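 active = inhibition above a cutoff: mean of compounds within the control limits plus 3 SD of those, cut at about 17% in these data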;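 note: 0% = plate median of compound wells and 100% = probe without SIAE protein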
PAD4 FP inh = inhibitors of human PAD4; Q9UM07; recombinant PAD4, RCA probe fluorescence polarization; 330,000 tested, 0.41% active; inhibition, % at 6.36 µM;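 active = percent inhibition above a cutoff equal to the mean of all tested compounds plus 3 SD, cut at about 15% in these data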;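 note: 0% = PAD4 with RCA probe and DMSO and 100% = probe without PAD4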
TCR-CD3 inh = inhibitors of human TCR-CD3 interaction | TAMRA-labeled TCR probe fluorescence, biochemical | inhibition, % at 9.4 µM | 360,000 tested, 0.37% active | AID 651800;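 note: recombinant mutant TCR 2C K166C tagged with TAMRA read by polarization; 0% = receptor in buffer alone and 100% = receptor with positive control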
TDP2 inh = blocks human TDP2 phosphodiesterase activity; O95551; 370,000 tested, 0.34% active; inhibition, % at 12.8 µM; AID 720702; recombinant TDP2, T5PNP hydrolysis, p-nitrophenol absorbance 415 nm;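 active = inhibition above the mean of all tested compounds plus 3 SD, set per campaign, cut at about 25% in these data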;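 note: 0% = DMSO with enzyme and 100% = buffer with substrate but no TDP2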
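Test system: human TDP2 enzyme; Input: 120 nM TDP2 per well; Buffer or medium: Mg2+-containing Tris-HCl buffer, pH 7.5; Reagent: 5 mM T5PNP; Dosing: 12.8 µM single point, 1% DMSO; Incubation: reaction 2 h, 37 °C; Detection: p-Nitrophenol epi absorbance; Read-out: % inhibition relative to enzyme-containing and enzyme-free wells; Replicates: single well per compound.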
BSA TAMRA ctr = interferes with TAMRA-BSA probe, flagging TCR-CD3 hits | TAMRA-labeled BSA probe fluorescence counterscreen | 1,200 tested, 10% active | shares compounds with TCR-CD3 inh | inhibition, % at 9.4 µM; in the data active = inhibition above about 23%;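 note: 0% = buffer low control and 100% = reference high control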
TCR-CD3 conf = confirmation of human TCR-CD3 interaction inhibitors; 1,200 tested, 48% active; inhibition, % at 9.4 µM; AID 652036; shares compounds with TCR-CD3 inh; TAMRA-labeled TCR probe fluorescence binding assay
* = called active by the depositor; / = not tested or not shown. Sampled rows, rich in hits. Any-hit rate of the full collection: about 2%. Cut-off read from the data, not from the text of the source, unless noted: active = inhibition above about 19%; inactive = the rest.

SMILES	HTRA1 inh	mABHD4 FP	SIAE inh	PAD4 FP inh	TCR-CD3 inh	TDP2 inh	BSA TAMRA ctr	TCR-CD3 conf
O=C(NNC(=O)c1ccccc1O)c1ccc(Cl)c(S(=O)(=O)N2CCCCC2)c1	35	13	8	-7	27*	1	-10	20*
O=C(CCl)NNC(=O)c1c(O)c2ccccc2[nH]c1=O	21	-4	0	1	66*	-12	-7	50*
COc1ccc(OC)c(NC(=O)COC(=O)CCCN=C2NS(=O)(=O)c3ccccc32)c1	1	3	3	2	-6	1	/	/
COc1ccc(-c2cn(-c3ccc(Cl)cc3)c3[n+]2CCCCC3)cc1	0	-3	6	-4	34*	5	-6	0
CC1=NN(c2ccc(C(=O)O)cc2)C(=O)CC1	7	-1	-1	3	5	-2	/	/
O=C(CP(=O)(c1ccccc1)c1ccccc1)N/N=C/c1cc(Br)cc(Br)c1O	29	4	11	1	50*	-3	-9	51*
Cc1cc(C)nc(NN2C(=O)C=CC2=O)n1	6	/	/	-3	/	/	/	/
Cc1ccc(O)c(-c2cc(C(=O)Nc3ccc(S(=O)(=O)Nc4nccc(C)n4)cc3)[nH]n2)c1	-35	-31	-27	6	60*	9	-8	32*
Cc1ccccc1NS(=O)(=O)c1ccc(C(=O)NCC2(N3CCOCC3)CCCCC2)cc1	-5	0	-5	/	27*	1	5	7
CCN=c1scc(-c2cccs2)n1/N=C/c1cc(OC)ccc1O	-1	3	11	-1	7	-11	/	/
Cc1ccc(N2C(=O)c3cccc4c(N)ccc(c34)C2=O)c2cccnc12	11	4	-38	-21	13	-1	/	/
C=CCN(c1ccccc1OC)S(=O)(=O)c1cccc(C(=O)OCC(=O)c2c[nH]c3ccccc23)c1	-87	-88	-111	-4	44*	4	1	2
Cc1ccc(NC(=O)C2(C)CCCN(C(C)C)C2)cc1C (centres undefined)	/	1	6	/	6	1	/	/
O=C(NNC(=O)C1CCN(S(=O)(=O)c2c(Cl)cccc2Cl)CC1)c1ccccc1O	15	8	6	5	31*	-2	-11	27*
O=C(NC1CCCCC1)C(=S)N1CCOCC1	6	0	-2	3	-2	9	/	/
O=C(Cn1nnc(-c2ccccc2F)n1)Nc1ccc(Cl)cc1	/	-2	1	/	/	-9	/	/
COCC(=O)c1[nH]c2ccccc2c1C	0	6	-2	6	4	14	/	/
CN1C(=O)C(C(=O)Nc2ccccc2F)c2ccccc21 (centres undefined)	-1	6	1	1	19*	-1	-2	1
COc1ccc(C(=O)NNC(=O)COc2ccc(Cl)cc2)c(OC)c1	17	-1	10	-4	25*	-8	-20	24*
CCCC(=O)C1=C(N(C)c2ccccc2)CC(C)(C)CC1=O	5	-1	1	2	-8	3	/	/
CCOC(=O)N1CCN(C(=O)C[C@H]2C[C@@]3(C(=O)OC)C(=C[C@H](COCc4ccccc4)O[C@@H]3C)N(Cc3ccc(Cl)cc3Cl)C2=O)CC1	/	-5	0	/	/	8	/	/
Cc1ccc(C(C)C)c(OCc2ccc(C(=O)N/N=C/c3ccc(O)cc3O)cc2)c1	26	-29	-14	-2	26*	-5	-18	22*
O=C(NN1C(=O)/C(=C/c2cccc(O)c2)SC1=S)c1ccccc1O	6	3	-1	3	28*	4	-17	17
O=C(N/N=C/c1cccc([N+](=O)[O-])c1O)c1cccs1	9	23	7	-1	29*	-10	-10	31*
CSc1nc(NCCOCCO)c2sc3nc(-c4ccco4)c4c(c3c2n1)CCC4	-36	8	7	-8	20*	-10	-3	0
SMILES	HTRA1 inh	mABHD4 FP	SIAE inh	PAD4 FP inh	TCR-CD3 inh	TDP2 inh	BSA TAMRA ctr	TCR-CD3 conf
C=CCc1cccc2cc(C(=O)NNC(=O)CC#N)c(=O)oc12	4	-3	3	-3	29*	-5	1	15
COc1ccc(C(=O)NNC(=S)NC(=O)c2ccc(F)cc2)cc1Br	/	4	0	2	20*	-6	-5	5
Cc1c(NC(=S)N/N=C/c2ccc([N+](=O)[O-])cc2O)c(=O)n(-c2ccccc2)n1C	11	7	8	-2	24*	-3	8	11
CC(C)C(=O)NNC(=O)CSc1ncnc2c1cnn2-c1ccccc1Cl	6	4	-8	2	2	-13	/	/
CC(=O)c1cc(-c2cccc(CO)c2)c(=O)n2c1CCC2	/	2	-2	/	/	11	/	/
Cc1ccc(NC(=O)CCC(=O)NNC(=S)Nc2ccccc2)c(C)c1	7	1	0	4	-7	-12	/	/
O=C(N/N=C/c1cccc([N+](=O)[O-])c1O)C(O)(c1ccccc1)c1ccccc1	11	12	1	-4	28*	-16	-12	26*
CC(OC(=O)c1ccc(NC(=O)CC#N)cc1)C(=O)Nc1nc(-c2ccccc2)cs1 (centres undefined)	-40	-12	-39	-10	35*	17	0	12
Cc1nc(N)sc1-c1csc(Nc2ncccn2)n1	16	11	7	/	20*	2	15	20*
Cc1ccc(NC(=O)CN(C)C(=O)c2cc(-c3cccs3)nn2-c2ccccc2)cc1	-2	6	-9	0	0	-5	/	/
COc1ccc(CCNS(=O)(=O)c2cccc3nsnc23)cc1OC	4	5	-1	-4	4	5	/	/
COc1ccc(-c2cc(C(F)(F)F)nc(N3CCN(C)CC3)n2)cc1OC	-2	4	1	-4	1	7	/	/
COc1ccc2nc(NC(=O)CSC3=NCCS3)sc2c1	-16	-3	-8	13	2	2	/	/
O=C(NNC(=O)c1cc(Cl)ccc1O)c1cccc(S(=O)(=O)N2CCOCC2)c1	21	17	13	-2	43*	-1	-11	31*
Cc1cn([C@H]2C[C@H](O)[C@@H](/C=C/C(=O)NCc3ccco3)O2)c(=O)[nH]c1=O	/	-2	-5	/	-3	-8	/	/

Compound activity deposited in PubChem by The Scripps Research Institute Molecular Screening Center.
